{
  "source": "ChEMBL document CHEMBL1240401",
  "about": "“Population pharmacokinetic comparison and pharmacodynamic breakpoints of ceftazidime in cystic fibrosis patients and healthy volunteers” (Antimicrob Agents Chemother, 2010)",
  "key": {"Homo sapiens [1]": {"tested_on": "Homo sapiens", "test": "fT>MIC in healthy human subjects at 6 gram/70kg, iv administered as 12 mg/l infusion every 6 hrs", "format": "functional", "summary_of_the_method": "(§1)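 Monte Carlo simulation from the population PK model, using allometric scaling by fat-free mass. All regimens gave 6 g per 70 kg WT daily, as 30-min infusions q8h or q6h, prolonged 4–5-h infusions, or continuous infusion. Protein binding was assumed to be 11%, so only the non-protein-bound fraction counts. The PK-PD breakpoint was the MIC with target-attainment probability ≥90%.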"}, "[2]": {"test": "Total clearance in cystic fibrosis patient at […], iv administered 20 mins infusion", "format": "ADME, organism-based", "conditions": "human, in vivo"}, "Homo sapiens [3]": {"tested_on": "Homo sapiens", "test": "fT>MIC in cystic fibrosis patient at 6 gram/70kg, iv administered as 1 mg/l infusion every 8 hrs", "format": "functional", "summary_of_the_method": "as §1"}, "[4]": {"test": "Total clearance in cystic fibrosis patient at 2 gram, iv administered in 5 mins infusion", "format": "ADME, organism-based", "conditions": "human, in vivo", "summary_of_the_method": "(§2)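 Single-dose, single-centre, open, parallel-group trial in CF patients (n = 8) and healthy volunteers (n = 7). Each subject received 2 g ceftazidime by 5-min IV infusion; three CF patients received 1.5, 1 or 3 g instead. Venous plasma was sampled from 0 min to 12 h after the end of infusion. Drug was read at 275 nm (linear 0.6–200 mg/liter). Noncompartmental parameters were not body-size scaled.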"}, "Homo sapiens [5]": {"tested_on": "Homo sapiens", "test": "fT>MIC in healthy human subjects at 6 gram/70kg, iv administered as 3 mg/l infusion every 8 hrs", "format": "functional", "summary_of_the_method": "as §1"}, "[6]": {"test": "Renal clearance in cystic fibrosis patient", "format": "ADME, organism-based, Kidney", "conditions": "human, in vivo; read-out: CL_renal"}, "[7]": {"test": "Renal clearance in healthy human subjects", "format": "ADME, organism-based, Kidney", "conditions": "in vivo, read-out: CL_renal"}, "[8]": {"test": "Total clearance in healthy human subjects at 2 gram, iv administered in 5 mins infusion", "format": "ADME, organism-based", "conditions": "in vivo", "summary_of_the_method": "as §2"}, "Homo sapiens [9]": {"tested_on": "Homo sapiens", "test": "Volume of distribution at steady state in healthy human subjects at 2 gram, iv administered in 5 mins infusion", "format": "ADME, organism-based", "conditions": "in vivo", "summary_of_the_method": "as §2"}, "[10]": {"test": "Mean residence time in cystic fibrosis patient at 2 gram, iv administered in 5 mins infusion", "format": "ADME, organism-based", "conditions": "human, in vivo", "summary_of_the_method": "as §2"}, "[11]": {"test": "Total clearance in juveline to adult cystic fibrosis patient", "format": "ADME, organism-based", "conditions": "human, in vivo"}, "[12]": {"test": "Volume of distribution at steady state in cystic fibrosis patient at 2 gram, iv administered in 5 mins infusion", "format": "ADME, organism-based", "conditions": "human, in vivo, read-out: Vdss", "summary_of_the_method": "as §2"}, "Homo sapiens [13]": {"tested_on": "Homo sapiens", "test": "fT>MIC in healthy human subjects at 6 gram/70kg, iv administered as 8 mg/l infusion every 8 hrs", "format": "functional", "summary_of_the_method": "as §1"}, "[14]": {"test": "Total clearance in healthy human subjects at […], iv administered 20 mins infusion", "format": "ADME, organism-based", "conditions": "in vivo"}, "[15]": {"test": "Total clearance in cystic fibrosis patient", "format": "ADME, organism-based", "conditions": "human, in vivo"}, "[16]": {"test": "Cmax in healthy human subjects at 2 gram, iv administered in 5 mins infusion", "format": "ADME, organism-based", "set-up": "route intravenous", "conditions": "in vivo", "summary_of_the_method": "as §2"}, "[17]": {"test": "Mean residence time in healthy human subjects at 2 gram, iv administered in 5 mins infusion", "format": "ADME, organism-based", "conditions": "in vivo", "summary_of_the_method": "as §2"}, "[18]": {"test": "Terminal half life in cystic fibrosis patient at […], iv administered 20 mins infusion", "format": "ADME, organism-based", "conditions": "human, in vivo, read-out: beta t1/2 (converted)"}, "[19]": {"test": "Terminal half life in healthy human subjects at 2 gram, iv administered in 5 mins infusion", "format": "ADME, organism-based", "conditions": "in vivo, read-out: beta t1/2 (converted)", "summary_of_the_method": "as §2"}, "Homo sapiens [20]": {"tested_on": "Homo sapiens", "test": "fT>MIC in healthy human subjects at 6 gram/70kg, iv administered as 4 mg/l infusion every 6 hrs", "format": "functional", "summary_of_the_method": "as §1"}, "Homo sapiens [21]": {"tested_on": "Homo sapiens", "test": "fT>MIC in cystic fibrosis patient at 6 gram/70kg, iv administered as 6 mg/l infusion every 6 hrs", "format": "functional", "summary_of_the_method": "as §1"}, "[22]": {"test": "Cmax in cystic fibrosis patient at 2 gram, iv administered in 5 mins infusion", "format": "ADME, organism-based", "set-up": "route intravenous", "conditions": "human, in vivo", "summary_of_the_method": "as §2"}, "[23]": {"test": "Terminal half life in cystic fibrosis patient at 2 gram, iv administered in 5 mins infusion", "format": "ADME, organism-based", "conditions": "human, in vivo, read-out: beta t1/2 (converted)", "summary_of_the_method": "as §2"}, "Homo sapiens [24]": {"tested_on": "Homo sapiens", "test": "fT>MIC in cystic fibrosis patient at 6 gram/70kg, iv administered as 2 mg/l infusion every 6 hrs", "format": "functional", "summary_of_the_method": "as §1"}, "Homo sapiens [25]": {"tested_on": "Homo sapiens", "test": "fT>MIC in cystic fibrosis patient at 6 gram/70kg, iv administered as 6 mg/l infusion"}, "[26]": {"test": "Terminal half life in healthy human subjects at […], iv administered 20 mins infusion", "format": "ADME, organism-based", "conditions": "in vivo, read-out: beta t1/2 (converted)"}},
  "data": [
    {"smiles": "CC(C)(O/N=C(\\C(=O)N[C@@H]1C(=O)N2C(C(=O)[O-])=C(C[n+]3ccccc3)CS[C@H]12)c1csc(N)n1)C(=O)O", "note": "[CEFTAZIDIME]", "values": [
      {"measurement": "fT>MIC", "setting": "Homo sapiens [1]", "result": ">=40%"},
      {"measurement": "clearance", "setting": "[2]", "result": 142, "unit": "mL/min"},
      {"measurement": "fT>MIC", "setting": "Homo sapiens [3]", "result": ">=65%"},
      {"measurement": "clearance", "setting": "[4]", "result": 89.5, "unit": "mL/min"},
      {"measurement": "fT>MIC", "setting": "Homo sapiens [5]", "result": ">=65%"},
      {"measurement": "CL renal", "setting": "[6]", "result": 125, "unit": "mL/min"},
      {"measurement": "CL renal", "setting": "[7]", "result": 100, "unit": "mL/min"},
      {"measurement": "clearance", "setting": "[8]", "result": 110, "unit": "mL/min"},
      {"measurement": "Vdss", "setting": "Homo sapiens [9]", "result": 14.3, "unit": "L"},
      {"measurement": "MRT", "setting": "[10]", "result": 1.54, "unit": "h"},
      {"measurement": "clearance", "setting": "[11]", "result": 133, "unit": "mL/min"},
      {"measurement": "Vd", "setting": "[12]", "result": 9.14, "unit": "L"},
      {"measurement": "fT>MIC", "setting": "Homo sapiens [13]", "result": ">=40%"},
      {"measurement": "clearance", "setting": "[14]", "result": 101, "unit": "mL/min"},
      {"measurement": "clearance", "setting": "[15]", "result": 127, "unit": "mL/min"},
      {"measurement": "Cmax", "setting": "[16]", "result": 210, "unit": "µg/mL"},
      {"measurement": "MRT", "setting": "[17]", "result": 2.1, "unit": "h"},
      {"measurement": "half-life", "setting": "[18]", "result": 1.5, "unit": "h"},
      {"measurement": "half-life", "setting": "[19]", "result": 1.94, "unit": "h"},
      {"measurement": "fT>MIC", "setting": "Homo sapiens [20]", "result": ">=65%"},
      {"measurement": "fT>MIC", "setting": "Homo sapiens [21]", "result": ">=40%"},
      {"measurement": "Cmax", "setting": "[22]", "result": 445, "unit": "µg/mL"},
      {"measurement": "half-life", "setting": "[23]", "result": 1.48, "unit": "h"},
      {"measurement": "fT>MIC", "setting": "Homo sapiens [24]", "result": ">=65%"},
      {"measurement": "fT>MIC", "setting": "Homo sapiens [25]", "result": ">=40%"},
      {"measurement": "half-life", "setting": "[26]", "result": 1.76, "unit": "h"}
    ]}
  ]
}
